Assay [1] relates to Mus musculus. The assay is described as follows: Antipsychotic activity in ip dosed albino lyka mouse assessed as reversal of apomorphine-induced mesh climbing response administered 10 mins prior to apomorphine challenge after 10 to 30 mins. In kind it is functional. In outline:
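Mice of either sex (26–38 g), six per group, habituated singly in a wire-mesh cage (13 cm diameter, 14 cm high). Compound, saline (control) or clozapine (positive control) given ip; apomorphine 2.5 mg kg^-1 ip 10 min later. Climbing was scored over 60 s in the mesh cage at 10, 15, 20, 25 and 30 min: 1 = one–three paws on mesh, 2 = all four. Three titrated dose levels.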

The subject of assay [2] is Mus musculus. The assay is described as follows: Antipsychotic activity in ip dosed albino lyka mouse assessed as reversal of apomorphine-induced stereotype response administered 10 mins prior to apomorphine challenge after 10 to 30 mins. Format: functional. A digest of the protocol: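 Mice of either sex (26–38 g) received vehicle, compound or clozapine (positive control), then apomorphine 2.5 mg kg^-1 after 10 min. Stereotypy was scored over 60 s in an inverted 500 ml beaker at 10, 15, 20, 25 and 30 min post-apomorphine: 1 = rearing, sniffing or grooming; 2 = licking or biting. Three dose levels, chosen by initial titration.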

Activity calls are given as the source filed them. The calls are words filed in the database; no cut-off is given here.

As a reminder, the ED50 is the dose at which the effect has come halfway, by size or by number of responders. As for `CC(=O)c1ccc(OCCCN2CCN(Cc3ccc(Cl)cc3)CC2)cc1`, the ED50 in assay [1] stood at 50 mg/kg.

For `CC(=O)c1ccccc1OCCCN1CCN(C(=O)c2ccc(Cl)cc2)CC1`, the ED50 result in assay [1] is “inactive”. Moreover, the outcome in assay [2] was Active.

For the molecule `CC(=O)c1ccccc1OCCCN1CCN(Cc2ccc(Cl)cc2)CC1`, the ED50 in assay [1] is 10 mg/kg.

As to `CC(=O)c1ccccc1OCCCN1CCN(C(=O)c2ccccc2Cl)CC1`, the ED50 entry in assay [1] was “inactive”. The outcome in assay [2] was Active.

With `CC(=O)c1ccc(OCCCN2CCN(C(=O)c3ccccc3Cl)CC2)cc1`, the ED50 result in assay [1] was “inactive”. For the same molecule, in assay [2], the result was Active.

In the case of `Clc1ccc(CN2CCN(Cc3ccc(Cl)cc3)CC2)cc1`, the ED50 in assay [1] was 10.5 mg/kg. In addition, the Activity in assay [2] is reported as 1.02.

`CC(=O)c1ccc(OCCCN2CCN(Cc3ccccc3Cl)CC2)cc1`: in assay [1], the ED50 turned out to be 23 mg/kg.

In the case of `CC(=O)c1ccccc1OCCCN1CCN(Cc2ccccc2Cl)CC1`, the ED50 in assay [1] came to 10.5 mg/kg.

With `CC(=O)c1ccc(OCCCN2CCN(C(=O)c3ccc(Cl)cc3)CC2)cc1`, the ED50 result in assay [1] is “inactive”. For the same molecule, in assay [2], the result was Active.

With `Clc1ccccc1CN1CCN(Cc2ccccc2Cl)CC1`, the ED50 in assay [1] amounted to 7.2 mg/kg. Further, the Activity in assay [2] came out at 0.86.

Values taken from ChEMBL document CHEMBL1165883, “Synthesis, evaluation and computational studies on a series of acetophenone based 1-(aryloxypropyl)-4-(chloroaryl) piperazines as potential atypical antipsychotics” (2010).
